A selection: hits, their analogues and other compounds. The true share with any hit is near 1.3%.
Dynein transport = dynein cargo transport inhibition; z-score, hits read low; 0.47% of 220,000 active; AID 1381; 3617.4 mouse cells, GR-EGFP nuclear translocation imaging; test concentration mostly 20 µM; stimulated with dexamethasone, 1 µM; active compounds read low;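 active = plate z-score of nuclear minus cytoplasmic receptor signal below a set negative limit, without overly bright fluorescence or cell loss, cut at about -3.5 in these data, passing the limit was not always enough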;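 note: z-score of nuclear minus cytoplasmic ring GR-EGFP intensity difference per well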
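Buffer or medium: Induction medium lacking tetracycline, stripped serum | Also added: Dexamethasone agonist, 1.0 µM final, for 30 min | Timing: 48 h induction, 1 h compound, 30 min dex at 37 °C | Detection: Formaldehyde fixation, Hoechst nuclear stain, 10x automated fluorescence imaging | Measure: Nuclear versus cytoplasmic GR-EGFP signal, averaged per well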
Biofilm kill mix = mixture kills Candida albicans biofilm cells; C. albicans biofilm persisters + clotrimazole, fluorescence viability; primary screen in compound mixtures of four per well; inhibition, % at 7.6 µM; 0.02% of 120,000 active; AID 1242;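 active = inhibition above 30.3% in the primary screen of four-compound pools, then above 30% when the compound was retested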;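 note: compounds exposed to preformed 24 h biofilms for 48 h; 0% = untreated biofilm control and 100% = clotrimazole plus chlorhexidine kill blank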
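Incubation: 24 h biofilm formation, then 48 h compound exposure, 37 °C | Material: C. albicans biofilms | Buffer or medium: RPMI/MOPS medium, pH 7.0 | Measured by: 2-h Alamar Blue fluorescence, 535/590 nm excitation/emission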
TbHK1 inh = blocks Trypanosoma brucei hexokinase 1 activity; recombinant TbHK1, G6PDH-coupled NADH A340; inhibition, % at 10 µM; 0.11% of 220,000 active;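 active = inhibition of 50% or more in the single-dose primary screen; inactive = inhibition below 50%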
S1P3 antag-1 = antagonists of human S1P3 receptor | Q99500 | CHO S1P3 NFAT-BLA reporter, FRET fluorescence, antagonist mode | inhibition, % at 4.98 µM | 0.27% of 170,000 active;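 active = inhibition above the plate cutoff, the mean inhibition of test wells on that plate plus 3 SD, cut at about 28% in these data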;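 note: cells challenged with S1P at its EC80 of 0.8 µM; blue over green emission ratio from cleaved BLA substrate after 4 h stimulation; 0% = S1P-stimulated wells and 100% = unstimulated DMSO-only wells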
S1P4 agonist = agonists of human S1P4 receptor; O95977; S1P4-expressing cell line, agonist reporter assay; activation, % at 4.98 µM; 0.35% of 220,000 active; AID 1509; in the data active = activation above about 11%;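 note: 0% = DMSO vehicle and 100% = reference agonist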
Target sequence (O95977 whole entry, looked up): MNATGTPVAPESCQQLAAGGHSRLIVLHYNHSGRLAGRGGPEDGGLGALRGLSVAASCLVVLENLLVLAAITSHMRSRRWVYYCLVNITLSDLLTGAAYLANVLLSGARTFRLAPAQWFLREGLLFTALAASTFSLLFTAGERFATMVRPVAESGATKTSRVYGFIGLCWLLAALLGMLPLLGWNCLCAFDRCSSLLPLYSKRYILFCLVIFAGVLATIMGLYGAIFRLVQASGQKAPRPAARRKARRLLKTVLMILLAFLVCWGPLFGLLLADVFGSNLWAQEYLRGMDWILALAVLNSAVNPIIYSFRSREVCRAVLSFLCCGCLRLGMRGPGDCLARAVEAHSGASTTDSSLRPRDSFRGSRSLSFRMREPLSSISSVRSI
S1P4 antagonist = antagonists of human S1P4 receptor. S1P4-expressing cells, antagonist mode, reporter read-out. inhibition, % at 4.98 µM. 0.26% of 220,000 active. AID 1510; in the data active = inhibition above about 29%;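 note: 0% = wells stimulated with agonist and 100% = vehicle wells without agonist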
S1P3 antag-2 = human S1P3 receptor antagonism, confirmation; 30% of 240 active; CHO S1P3 NFAT-BLA reporter, FRET, antagonist mode; shares compounds with S1P3 antag-1; inhibition, % at 4.98 µM;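 active = inhibition above the hit threshold that was computed for the earlier primary screen, cut at about 30% in these data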;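 note: 0% = S1P-stimulated wells and 100% = unstimulated DMSO-only wells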
Dynein inh conf = dynein cargo transport inhibition, confirmation. 3617.4 GR-EGFP nuclear translocation imaging, dexamethasone-induced. 69% of 1,000 active. calls only at 20 µM. shares compounds with Dynein transport;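 active = inhibition of receptor movement into the nucleus at or above a set limit in both runs, with normal cell brightness and cell count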;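 note: dexamethasone at 1 µM final in well for 30 min; nuclear minus cytoplasmic GR-EGFP mean intensity difference in channel 2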
S1P4 ag conf = confirmation of human S1P4 receptor agonists; activation, % at 4.98 µM; 7% of 740 active; S1P4 agonist cell-based reporter assay; shares compounds with S1P4 agonist; AID 1523; in the data active = activation above about 12%;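 note: 0% = vehicle and 100% = full reference agonist response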
S1P1 agonist = human S1P1 agonism as S1P4 agonist counter-screen. shares compounds with S1P4 agonist. S1P1 agonist cell-based assay, activation. activation, % at 4.98 µM. 4% of 740 active; in the data active = activation above about 21%;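 note: 0% = vehicle wells and 100% = reference agonist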
* marks the source's active call; other numbers are inactive results; i = inactive; · = no result shown; + = active, no number.

SMILES	Dynein transport	Biofilm kill mix	TbHK1 inh	S1P3 antag-1	S1P4 agonist	S1P4 antagonist	S1P3 antag-2	others
O=NN(CCc1ccncc1)c1ccc(OCc2ccccc2)cc1	-0.835	3.9	-0.9	32.5*	0.1	9.2	13.9
CC(=O)c1ccc(Nc2c3c(nc4ccccc24)CCCC3)cc1	1.11	28.1	-46.1	29.0*	27.0*	-20.6	-0.6	S1P4 ag conf=-0.7;S1P1 agonist=-1.6
O=C(c1ccccc1)c1ccc2c(c1)OCCOCCOCCOCCO2	0.201	19.2	-18.8	28.9*	1.4	3.2	-14.5
CCCCCn1c(=O)c2ccccc2n2c(CCl)nnc12	-6.46*	1.9	-0.2	13.4	-0.1	-11.3	·	Dynein inh conf=+
CCOC(=O)CNC=C(C(=O)OCC)C(=O)OCC	-0.338	·	-6.2	·	0.3	-13.2	·
CC1(C)OC(=O)C(=CNCCc2ccc(O)cc2)C(=O)O1	0.782	12.7	9.1	28.4*	1.2	-13.8	-18.7
CN1CCN(C2=C(Cl)C(=O)N(Cc3ccccc3)C2=O)CC1	-2.58	·	4.2	8.9	1.1	-3.5	·
Cc1cc(=O)[nH]c(SCC(=O)NN(c2ccccc2)c2ccccc2)n1	-0.288	2.7	-4.4	4.7	-0.1	-2.7	·
Cc1cc(C)n2nc(C(=O)NCc3ccco3)cc2n1	-0.833	13.3	-3.3	-12.1	0.8	-15.2	·
COCCCNc1nc2nonc2nc1N(C)CC1CCCN1C (stereo not given)	0.208	29.8	-20.0	-19.4	1.0	-0.3	·
Cc1ccc2cc(/C=N/Nc3nc4ccccc4[nH]3)c(Cl)nc2c1	-0.577	7.2	-9.5	46.4*	1.9	0.7	8.2
C/C(=N/NC(=O)c1cc(-c2ccc(Cl)s2)[nH]n1)c1ccco1	0.494	9.5	-17.2	31.6*	0.7	10.9	-17.9
CC(C)N(CC(=O)Nc1ccc(Cl)cc1C(F)(F)F)C(=O)CCl	-7.06*	16.8	-2.7	-10.5	-1.2	-13.9	·	Dynein inh conf=+
CCN(CC)c1cc(C)c(C#N)c2nc3ccccc3n12	0.998	5.7	-7.3	6.4	-0.1	3.9	·
O=C1c2ccccc2-c2onc3ccc(NCc4ccco4)c1c23	-6.64	·	-1.0	·	-0.1	-5.2	·	Dynein inh conf=i
Cn1c(SCc2ccccc2)nnc1-c1ccc2nonc2c1	0.193	21.6	-9.3	29.5*	0.5	-7.1	-11.1
Cc1cc(O)c2/c(=N\N)c(-c3csc(C)n3)coc2c1	-0.305	1.9	-4.2	-1.7	1.2	-9.1	·
CN(C)CCCn1c(SCC(=O)N2c3ccccc3Sc3ccccc32)nc2ccccc2c1=O	-4.19*	19.6	0.6	-0.6	0.4	-3.5	·	Dynein inh conf=i
C=CCNc1nc(-c2ccc([N+](=O)[O-])cc2)cs1	-1.01	16.3	-9.0	29.4*	-0.3	-9.2	2.9
CCOc1cc(/C=C\[N+](=O)[O-])ccc1OCC(=O)N1CCOCC1	-5.67*	4.4	-15.9	9.9	-2.4	9.5	·	Dynein inh conf=+
NCCCNc1ccc([N+](=O)[O-])cc1C(F)(F)F	0.312	25.3	-16.7	6.1	-0.5	-9.9	·
O=C(O)CCC(=O)NCc1c(Cl)cccc1Sc1ccc(Cl)cc1	0.475	22.2	-9.9	0.9	0.3	-6.5	·
CN(C)CCN(Cc1ccco1)C(=O)c1cc2c(Cl)nc3ccccc3c2s1	-0.241	6.4	-2.4	-12.6	0.5	-7.3	·
COc1ccc(-c2cc(C(F)(F)F)nc(N)n2)cc1	-0.67	7.2	-21.3	10.6	5.4	-1.4	·
CCOC(=O)C(NC(=O)c1ccccc1Cl)(Nc1sc2c(c1C(N)=O)CCC2)C(F)(F)F (stereo not given)	-1.36	13.7	-6.0	11.7	0.8	-5.3	·

Source: PubChem (several laboratories)
